In ChEMBL document CHEMBL3745647, “Design, synthesis and biological evaluation of pyrazolyl-nitroimidazole derivatives as potential EGFR/HER-2 kinase inhibitors” (Bioorg Med Chem Lett, 2016):

Key:
MCF7 = assay: Antiproliferative activity against human MCF7 cells after 12 hrs by MTT assay; format: functional, cell-based; conditions: MCF7, 12 h
HeLa [1] = assay: Antiproliferative activity against human HeLa cells after 12 hrs by MTT assay; format: functional, cell-based
[2] = target: Receptor tyrosine-protein kinase erbB-2 (Homo sapiens, UniProt P04626); assay: Inhibition of His-tagged human HER-2 cytoplasmic domain (676-1245 aa) (unknown origin) assessed as inhibition of autophosphorylation by TR-fluorometry
[3] = target: Epidermal growth factor receptor (Homo sapiens, UniProt P00533); assay: Inhibition of His-tagged EGFR cytoplasmic domain (645-1186 aa) (unknown origin) assessed as inhibition of autophosphorylation by TR-fluorometry
[4] = Cytotoxicity against human HEK293T cells for 24 hrs by MTT assay; format: cell-based, HEK-293T
In short: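 293T human kidney epithelial cells exposed to multiple concentrations and viability read by MTT.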

HepG2 = assay: Antiproliferative activity against human HepG2 cells after 12 hrs by MTT assay; format: functional, cell-based; conditions: HepG2, 12 h
[5] = Antiproliferative activity against mouse B16F10 cells after 12 hrs by MTT assay; format: functional, cell-based; conditions: B16-F10, 12 h
HeLa [6] = assay: Induction of apoptosis in human HeLa cells assessed as early apoptotic cells at 0.13 uM after 48 hrs by annexin-V-FITC/PI staining based flow cytometry (reference value: 0.889%); format: functional
In short: (§1)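 HeLa cells treated at 0.13, 0.26, 0.52 or 1.04 µM for 48 h, then collected and stained with annexin V-FITC/PI for flow cytometry. Early apoptotic cells are annexin V+/PI− (lower right quadrant) and late apoptotic cells are annexin V+/PI+ (upper right quadrant). Data are mean ± S.E.M. of three independent experiments.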

HeLa [7] = assay: Induction of apoptosis in human HeLa cells assessed as viable cells at 0.13 uM after 48 hrs by annexin-V-FITC/PI staining based flow cytometry (reference value: 86.8%); format: functional; conditions: read-out: Activity; in short: as §1
HeLa [8] = assay: Induction of apoptosis in human HeLa cells assessed as necrotic cells at 1.04 uM after 48 hrs by annexin-V-FITC/PI staining based flow cytometry (reference value: 3.82%); format: functional; in short: as §1
HeLa [9] = assay: Induction of apoptosis in human HeLa cells assessed as viable cells at 0.26 uM after 48 hrs by annexin-V-FITC/PI staining based flow cytometry (reference value: 86.8%); format: functional; conditions: read-out: Activity; in short: as §1
HeLa [10] = assay: Induction of apoptosis in human HeLa cells assessed as viable cells at 0.52 uM after 48 hrs by annexin-V-FITC/PI staining based flow cytometry (reference value: 86.8%); format: functional; conditions: read-out: Activity; in short: as §1
HeLa [11] = assay: Induction of apoptosis in human HeLa cells assessed as necrotic cells at 0.52 uM after 48 hrs by annexin-V-FITC/PI staining based flow cytometry (reference value: 3.82%); format: functional; in short: as §1
HeLa [12] = assay: Induction of apoptosis in human HeLa cells assessed as late apoptotic cells at 0.26 uM after 48 hrs by annexin-V-FITC/PI staining based flow cytometry (reference value: 8.52%); format: functional; in short: as §1
HeLa [13] = assay: Induction of apoptosis in human HeLa cells assessed as viable cells at 1.04 uM after 48 hrs by annexin-V-FITC/PI staining based flow cytometry (reference value: 86.8%); format: functional; conditions: read-out: Activity; in short: as §1
HeLa [14] = assay: Induction of apoptosis in human HeLa cells assessed as necrotic cells at 0.26 uM after 48 hrs by annexin-V-FITC/PI staining based flow cytometry (reference value: 3.82%); format: functional; in short: as §1
HeLa [15] = assay: Induction of apoptosis in human HeLa cells assessed as early apoptotic cells at 0.52 uM after 48 hrs by annexin-V-FITC/PI staining based flow cytometry (reference value: 0.889%); format: functional; in short: as §1
HeLa [16] = assay: Induction of apoptosis in human HeLa cells assessed as early apoptotic cells at 1.04 uM after 48 hrs by annexin-V-FITC/PI staining based flow cytometry (reference value: 0.889%); format: functional; in short: as §1
HeLa [17] = assay: Induction of apoptosis in human HeLa cells assessed as late apoptotic cells at 0.13 uM after 48 hrs by annexin-V-FITC/PI staining based flow cytometry (reference value: 8.52%); format: functional; in short: as §1
HeLa [18] = assay: Induction of apoptosis in human HeLa cells assessed as late apoptotic cells at 1.04 uM after 48 hrs by annexin-V-FITC/PI staining based flow cytometry (reference value: 8.52%); format: functional; in short: as §1
HeLa [19] = assay: Induction of apoptosis in human HeLa cells assessed as early apoptotic cells at 0.26 uM after 48 hrs by annexin-V-FITC/PI staining based flow cytometry (reference value: 0.889%); format: functional; in short: as §1
HeLa [20] = assay: Induction of apoptosis in human HeLa cells assessed as late apoptotic cells at 0.52 uM after 48 hrs by annexin-V-FITC/PI staining based flow cytometry (reference value: 8.52%); format: functional; in short: as §1
HeLa [21] = assay: Induction of apoptosis in human HeLa cells after 48 hrs by annexin-V-FITC/PI staining based flow cytometry; format: functional, cell-based; in short: as §1
HeLa [22] = assay: Induction of apoptosis in human HeLa cells assessed as necrotic cells at 0.13 uM after 48 hrs by annexin-V-FITC/PI staining based flow cytometry (reference value: 3.82%); format: functional; in short: as §1

Receptor tyrosine-protein kinase erbB-2, sequence (P04626 whole entry, the tested form may be a part): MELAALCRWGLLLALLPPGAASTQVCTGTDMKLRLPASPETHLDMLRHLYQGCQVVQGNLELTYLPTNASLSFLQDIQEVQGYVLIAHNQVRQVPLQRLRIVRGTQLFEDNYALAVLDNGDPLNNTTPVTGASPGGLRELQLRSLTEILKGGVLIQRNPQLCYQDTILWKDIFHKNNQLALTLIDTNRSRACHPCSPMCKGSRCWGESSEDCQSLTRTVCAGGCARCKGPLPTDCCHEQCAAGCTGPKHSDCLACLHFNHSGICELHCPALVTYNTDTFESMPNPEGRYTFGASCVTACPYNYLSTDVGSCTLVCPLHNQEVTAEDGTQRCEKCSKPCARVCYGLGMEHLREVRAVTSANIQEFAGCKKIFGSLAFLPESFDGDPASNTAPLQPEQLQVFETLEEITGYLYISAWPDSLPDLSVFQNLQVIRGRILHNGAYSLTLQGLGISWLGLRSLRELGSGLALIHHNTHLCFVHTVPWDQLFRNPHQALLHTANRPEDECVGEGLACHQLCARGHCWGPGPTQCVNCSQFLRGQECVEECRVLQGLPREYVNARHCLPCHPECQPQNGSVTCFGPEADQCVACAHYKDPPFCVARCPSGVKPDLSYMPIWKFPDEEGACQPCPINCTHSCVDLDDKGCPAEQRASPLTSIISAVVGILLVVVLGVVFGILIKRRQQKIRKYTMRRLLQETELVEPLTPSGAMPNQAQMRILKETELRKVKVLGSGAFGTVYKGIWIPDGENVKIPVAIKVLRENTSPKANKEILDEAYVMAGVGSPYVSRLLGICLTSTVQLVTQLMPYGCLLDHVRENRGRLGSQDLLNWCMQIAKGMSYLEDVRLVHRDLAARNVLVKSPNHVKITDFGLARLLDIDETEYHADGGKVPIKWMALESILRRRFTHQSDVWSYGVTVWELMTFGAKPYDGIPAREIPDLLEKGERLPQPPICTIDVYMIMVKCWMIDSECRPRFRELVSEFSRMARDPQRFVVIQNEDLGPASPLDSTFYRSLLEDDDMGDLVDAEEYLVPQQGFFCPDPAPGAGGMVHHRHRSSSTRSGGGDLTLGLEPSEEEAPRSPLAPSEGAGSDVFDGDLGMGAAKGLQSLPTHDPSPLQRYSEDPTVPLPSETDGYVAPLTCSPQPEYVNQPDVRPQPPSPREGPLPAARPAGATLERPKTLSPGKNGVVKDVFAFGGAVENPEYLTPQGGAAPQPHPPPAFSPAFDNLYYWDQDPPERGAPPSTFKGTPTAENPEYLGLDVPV
Epidermal growth factor receptor, sequence (P00533 whole entry, the tested form may be a part): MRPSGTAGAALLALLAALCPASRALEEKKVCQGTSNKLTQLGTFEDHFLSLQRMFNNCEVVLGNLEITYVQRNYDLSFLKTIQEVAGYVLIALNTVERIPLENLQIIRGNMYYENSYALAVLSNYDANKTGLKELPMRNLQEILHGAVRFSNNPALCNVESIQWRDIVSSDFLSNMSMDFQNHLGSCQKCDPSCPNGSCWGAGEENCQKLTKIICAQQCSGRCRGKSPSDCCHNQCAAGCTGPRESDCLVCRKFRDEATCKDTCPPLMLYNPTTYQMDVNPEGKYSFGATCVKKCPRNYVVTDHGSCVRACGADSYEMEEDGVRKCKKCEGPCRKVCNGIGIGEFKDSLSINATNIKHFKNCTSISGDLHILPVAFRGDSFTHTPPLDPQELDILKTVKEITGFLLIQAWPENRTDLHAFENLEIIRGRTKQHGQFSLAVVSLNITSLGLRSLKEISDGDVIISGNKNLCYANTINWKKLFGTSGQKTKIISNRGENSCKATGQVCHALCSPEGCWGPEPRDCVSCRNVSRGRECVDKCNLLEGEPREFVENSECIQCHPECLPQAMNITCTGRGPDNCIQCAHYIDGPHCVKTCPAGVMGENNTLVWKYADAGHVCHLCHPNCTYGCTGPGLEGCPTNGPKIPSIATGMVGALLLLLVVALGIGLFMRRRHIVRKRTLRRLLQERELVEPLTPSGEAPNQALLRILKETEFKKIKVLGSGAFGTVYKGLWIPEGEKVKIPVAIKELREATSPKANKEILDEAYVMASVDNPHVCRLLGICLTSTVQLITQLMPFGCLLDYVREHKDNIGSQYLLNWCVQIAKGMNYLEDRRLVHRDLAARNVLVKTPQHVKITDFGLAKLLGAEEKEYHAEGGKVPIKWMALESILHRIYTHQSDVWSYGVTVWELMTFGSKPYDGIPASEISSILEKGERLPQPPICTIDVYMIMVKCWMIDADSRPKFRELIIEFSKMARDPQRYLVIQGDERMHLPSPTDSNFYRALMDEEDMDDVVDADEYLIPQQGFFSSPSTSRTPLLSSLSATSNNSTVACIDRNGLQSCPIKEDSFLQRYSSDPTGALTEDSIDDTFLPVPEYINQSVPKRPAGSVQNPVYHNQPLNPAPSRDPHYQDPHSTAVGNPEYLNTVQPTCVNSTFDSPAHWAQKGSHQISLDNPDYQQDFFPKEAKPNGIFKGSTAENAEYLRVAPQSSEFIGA

SMILES	IC50 (MCF7)	IC50 (HeLa [1])	IC50 [2]	IC50 ([3]; read-out: IC50)	IC50 ([3]; read-out: pIC50 (converted))	CC50 at 24 h [4]	IC50 (HepG2)	IC50 [5]	further results
CC(=O)N1N=C(c2ccc([N+](=O)[O-])cc2)CC1c1ccc(C(=O)OCCn2c([N+](=O)[O-])cnc2C)cc1 (stereo unspecified)	1.13 µM	0.15 µM	2.06 µM	0.6 µM	0.601 µM	78.8 µM	1.75 µM	0.38 µM	
CC(=O)N1N=C(c2ccccc2)CC1c1ccc(C(=O)OCCn2c([N+](=O)[O-])cnc2C)cc1 (stereo unspecified)	58.2 µM	48.8 µM	14 µM	9.58 µM	9.59 µM		42.2 µM	62.7 µM	
CC(=O)N1N=C(c2ccc(C)cc2)CC1c1ccc(C(=O)OC(C)Cn2c([N+](=O)[O-])cnc2C)cc1 (stereo unspecified)	92.1 µM	72.1 µM	18.9 µM	25.6 µM	25.6 µM		58.1 µM	> 100 µM	
CC(=O)N1N=C(c2ccc(I)cc2)CC1c1ccc(C(=O)OCCn2c([N+](=O)[O-])cnc2C)cc1 (stereo unspecified)	4.85 µM	7.53 µM	2.75 µM	1.26 µM	1.26 µM		6.28 µM	11.8 µM	
CC(=O)N1N=C(c2ccc(I)cc2)CC1c1ccc(C(=O)OC(C)Cn2c([N+](=O)[O-])cnc2C)cc1 (stereo unspecified)	9.77 µM	25.6 µM	12.7 µM	10.7 µM	10.7 µM		9.98 µM	19.1 µM	
CS(=O)(=O)CCNCc1ccc(-c2ccc3ncnc(Nc4ccc(OCc5cccc(F)c5)c(Cl)c4)c3c2)o1 [LAPATINIB]	0.47 µM	0.12 µM				123 µM	0.27 µM	0.21 µM	
CC(=O)N1N=C(c2ccc(Cl)cc2)CC1c1ccc(C(=O)OC(C)Cn2c([N+](=O)[O-])cnc2C)cc1 (stereo unspecified)	8.82 µM	15.6 µM	9.96 µM	9.26 µM	9.27 µM		12.2 µM	22.2 µM	
CC(=O)N1N=C(c2ccc(Br)cc2)CC1c1ccc(C(=O)OC(C)Cn2c([N+](=O)[O-])cnc2C)cc1 (stereo unspecified)	8.92 µM	11.8 µM	8.27 µM	5.96 µM	5.97 µM		9.02 µM	10.8 µM	
CCOc1ccc(C2=NN(C(C)=O)C(c3ccc(C(=O)OC(C)Cn4c([N+](=O)[O-])cnc4C)cc3)C2)cc1 (stereo unspecified)	40.6 µM	47.6 µM	18.1 µM	26.9 µM	27 µM		38.8 µM	46.6 µM	
CC(=O)N1N=C(c2ccc(F)cc2)CC1c1ccc(C(=O)OC(C)Cn2c([N+](=O)[O-])cnc2C)cc1 (stereo unspecified)	5.21 µM	7.42 µM	8.54 µM	6.58 µM	6.59 µM		8.89 µM	15.5 µM	
CC(=O)N1N=C(c2ccc(Br)cc2)CC1c1ccc(C(=O)OCCn2c([N+](=O)[O-])cnc2C)cc1 (stereo unspecified)	5.56 µM	2.82 µM	3.45 µM	4.13 µM	4.13 µM		3.82 µM	13.1 µM	
CC(=O)N1N=C(c2ccc(F)cc2)CC1c1ccc(C(=O)OCCn2c([N+](=O)[O-])cnc2C)cc1 (stereo unspecified)	1.67 µM	2.45 µM	4.07 µM			118 µM	1.89 µM	4.19 µM	
CC(=O)N1N=C(c2ccc(C(F)(F)F)cc2)CC1c1ccc(C(=O)OCCn2c([N+](=O)[O-])cnc2C)cc1 (stereo unspecified)	0.96 µM	0.13 µM	0.51 µM	0.26 µM		98.9 µM	0.33 µM	0.19 µM	Activity (HeLa [6]): 3.72%; viability at 0.13 µM (HeLa [7]): 73.9%; Activity (HeLa [8]): 0.43%; viability at 0.26 µM (HeLa [9]): 50.7%; viability at 0.52 µM (HeLa [10]): 42.1%; Activity (HeLa [11]): 0.988%; Activity (HeLa [12]): 21.9%; viability at 1.04 µM (HeLa [13]): 18.6%; Activity (HeLa [14]): 0.688%; Activity (HeLa [15]): 36.2%; Activity (HeLa [16]): 54.2%; Activity (HeLa [17]): 20.5%; Activity (HeLa [18]): 26.7%; Activity (HeLa [19]): 26.7%; Activity (HeLa [20]): 20.7%; Activity (HeLa [21]): Dose-dependent effect; Activity (HeLa [22]): 1.88%
CC(=O)N1N=C(c2ccc([N+](=O)[O-])cc2)CC1c1ccc(C(=O)OC(C)Cn2c([N+](=O)[O-])cnc2C)cc1 (stereo unspecified)	3.33 µM	3.78 µM	3.53 µM	1.45 µM	1.45 µM	168 µM	3.62 µM	12.2 µM	
CC(=O)N1N=C(c2ccccc2)CC1c1ccc(C(=O)OC(C)Cn2c([N+](=O)[O-])cnc2C)cc1 (stereo unspecified)	49.9 µM	45.2 µM	17 µM	12.2 µM	12.2 µM		43.8 µM	68.2 µM	
COc1ccc(C2=NN(C(C)=O)C(c3ccc(C(=O)OCCn4c([N+](=O)[O-])cnc4C)cc3)C2)cc1 (stereo unspecified)	30.2 µM	27.9 µM	17.3 µM	8.54 µM	8.55 µM		15.8 µM	36.2 µM	
CCOc1ccc(C2=NN(C(C)=O)C(c3ccc(C(=O)OCCn4c([N+](=O)[O-])cnc4C)cc3)C2)cc1 (stereo unspecified)	20.6 µM	31.4 µM	14.9 µM	15.2 µM	15.2 µM		19.3 µM	38.9 µM	
COc1ccc(C2=NN(C(C)=O)C(c3ccc(C(=O)OC(C)Cn4c([N+](=O)[O-])cnc4C)cc3)C2)cc1 (stereo unspecified)	28 µM	35.1 µM	12 µM	21.3 µM	21.3 µM		25.2 µM	40.6 µM	
CC(=O)N1N=C(c2ccc(Cl)cc2)CC1c1ccc(C(=O)OCCn2c([N+](=O)[O-])cnc2C)cc1 (stereo unspecified)	2.27 µM	4.13 µM	4.1 µM	7.37 µM	7.38 µM	138 µM	3.31 µM	4.82 µM	
CC(=O)N1N=C(c2ccc(C(F)(F)F)cc2)CC1c1ccc(C(=O)OC(C)Cn2c([N+](=O)[O-])cnc2C)cc1 (stereo unspecified)	2.18 µM	0.42 µM	5.62 µM	6.67 µM	6.68 µM	92.6 µM	2.21 µM	5.87 µM	
CC(=O)N1N=C(c2ccc(C)cc2)CC1c1ccc(C(=O)OCCn2c([N+](=O)[O-])cnc2C)cc1 (stereo unspecified)	70.7 µM	76.8 µM	13.2 µM	10.9 µM	10.9 µM		50.2 µM	> 100 µM	
C#Cc1cccc(Nc2ncnc3cc(OCCOC)c(OCCOC)cc23)c1 [ERLOTINIB]						105 µM			
